The test system of assay [1] is A549. Briefly: Antitumor activity against human A549 cells xenografted in BALB/c-nu/nu mouse assessed as effect on tumor growth at 1.6 mg/kg, iv administered as liposomal conjugate for 14 days. Also noted: dose 1.6 mg/kg. It is filed as functional, organism-based. The gist of the method:
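Male BALB/c-nu/nu mice (5 weeks, 15−22 g) with subcutaneous right-subaxillary A549 or DU145 xenografts (3 × 10^6 cells/mouse), grouped by tumor size. Liposomes were made from a lipid film hydrated in water and bath-sonicated 2 h, giving 330 μg/mL conjugate in 17 mM lipid. A single 125 μL intravenous dose (41 μg/mouse) was given on day 0. Tumor size and weight were read every other day for 14 days. n = 5 or 6.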

The test system of assay [2] is A549. The experiment in a line: Cytotoxicity against human A549 cells assessed as cell growth inhibition after 48 hrs by microplate reader analysis. The assay is classed as functional, cell-based. To be noted: A549, 48 h. The gist of the method: (§1)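 Medium was RPMI-1640 for EBC-1, A549 and DU145, and DMEM for PC-3, SK-N-SH and K562. Both media had 10% heat-inactivated FBS plus penicillin/streptomycin; cells were kept at 37 °C, 5% CO2. Cells were seeded at 5000/well and given compound from DMSO stock (final 0.1% DMSO) for 48 h. Viability was read by WST-8 colorimetry, absorbance at 450 and 600 nm, and IC50 determined.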

The subject of the next assay is PC-3. The experiment in a line: Cytotoxicity against human PC3 cells assessed as cell growth inhibition after 48 hrs by microplate reader analysis. To be noted: PC-3, 48 h. It is filed as functional, cell-based. The gist of the method:
as §1

Assay [3] is described as follows: Cytotoxicity against human EBC1 cells assessed as cell growth inhibition after 48 hrs by microplate reader analysis. To be noted: EBC-1, 48 h. It is filed as functional, cell-based. The gist of the method: as §1
The test system of the next assay is SK-N-SH. The experiment in a line: Cytotoxicity against human SK-N-SH cells assessed as cell growth inhibition after 48 hrs by microplate reader analysis. It is filed as functional, cell-based. The gist of the method:
as §1

The next assay relates to K562. Briefly: Cytotoxicity against human K562 cells assessed as cell growth inhibition after 48 hrs by microplate reader analysis. It is filed as functional, cell-based. To be noted: K562, 48 h. The gist of the method:
as §1

The subject of assay [4] is DU-145. The experiment in a line: Cytotoxicity against human DU145 cells assessed as cell growth inhibition after 48 hrs by microplate reader analysis. It is filed as functional, cell-based. Conditions: DU-145, 48 h. The gist of the method:
as §1

The subject of assay [5] is A549. Briefly: Downregulation of PTPRK gene expression in human A549 cells at 26 nM after 12 hrs by microarray analysis relative to control. It is filed as functional. The gist of the method:
(§2)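 A549 cells (RPMI-1640, 10% heat-inactivated FBS, penicillin/streptomycin, 37 °C, 5% CO2) seeded at 4 × 10^5 per 60 mm dish. Exposed 12 h to conjugate at 21, 26, 34 or 100 nM in medium with 0.1% DMSO, against 0.1% DMSO control. Whole-genome (~25 000 genes) expression profiled by microarray.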

The test system of assay [6] is A549. The experiment in a line: Downregulation of NBEA gene expression in human A549 cells at 26 nM after 12 hrs by microarray analysis relative to control. It is filed as functional. The gist of the method:
(§3)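 A549 cells, 4 × 10^5 per 60 mm dish, were exposed to conjugate for 12 h in medium with 0.1% DMSO; vehicle control was 0.1% DMSO. Whole human genome (~25 000 genes) expression was profiled by microarray and expression compared with the control.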

Assay [7] concerns A549. Briefly: Upregulation of HES2 gene expression in human A549 cells at 26 nM after 12 hrs by microarray analysis relative to control. It is filed as functional. The gist of the method: (§4)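 4 ×10^5 A549 cells seeded per 60 mm dish and treated 12 h with conjugate (21, 26, 34 or 100 nM) in medium; control medium contained 0.1% DMSO, with conjugates added as 0.1% DMSO solutions. Whole human genome (~25 000 genes) expression profiled by microarray against the DMSO control. A549 culture: RPMI-1640 with 10% heat-inactivated FBS, penicillin/streptomycin, 37 °C, 5% CO2.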

In assay [8] the test system is A549. The experiment in a line: Upregulation of CDKN1A gene expression in human A549 cells at 26 nM after 12 hrs by microarray analysis relative to control. The assay is classed as functional. The gist of the method: as §4
The subject of assay [9] is A549. The experiment in a line: Upregulation of GADD45A gene expression in human A549 cells at 26 nM after 12 hrs by microarray analysis relative to control. It is filed as functional. The gist of the method:
as §4

For assay [10], the system named is A549. The experiment in a line: Antitumor activity against human A549 cells xenografted in BALB/c-nu/nu mouse assessed as effect on tumor growth at 0.50 mg/kg, ip for 14 days. The assay is classed as functional, organism-based. Also noted: dose 0.5 mg/kg. The gist of the method: (§5)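 Male BALB/c-nu/nu mice, 5 weeks old, 15−22 g. Cells were implanted subcutaneously in the right subaxillary region at 3 × 10^6 cells/mouse: 50 μL for A549, 100 μL for DU145, with HBSS and Matrigel used. Mice were grouped by tumor size. The naked conjugate was given intraperitoneally once on day 0 as 20 μL at 625 μg/mL in 100% DMSO (12.5 μg/mouse). Tumor size and weight were measured every other day for 14 days. n = 7 or 8.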
(In xenograft studies the graft and the host belong to different species.)

Assay [11] deals with DU-145. Briefly: Antitumor activity against human DU145 cells xenografted in BALB/c-nu/nu mouse assessed as effect on tumor growth at 0.50 mg/kg, ip for 14 days. It is filed as functional, organism-based. Also noted: dose 0.5 mg/kg. The gist of the method: as §5
Assay [12] deals with DU-145. The experiment in a line: Antiangiogenic activity against human DU145 cells. The assay is classed as functional, cell-based.
Assay [13] relates to A549. Briefly: Antiangiogenic activity against human A549 cells. It is filed as functional, cell-based.
The test system of the next assay is Nucleic Acid. The experiment in a line: Induction of calf thymus DNA cleavage at 10 to 25 nM after 12 h by PAGE analysis. It is filed as nucleic-acid assay. Conditions: in the assay text read “208-bp PCR fragment DNA” for “calf thymus DNA”. The gist of the method: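 5′-Texas Red-labeled 208 bp PCR fragments alkylated in 5.0 mM sodium phosphate (pH 7.0) with 10% DMF, room temperature, 12 h. Quenched with calf thymus DNA and heated 95 °C for 5 min under neutral conditions. Recovered DNA in formamide loading dye, heated 95 °C 20 min, then run on 6% denaturing polyacrylamide gel with 6.0 M urea at 1.5 kV, 40 °C.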

Assay [14] has as its system A549. The experiment in a line: Downregulation of NBEA gene expression in human A549 cells at 34 nM after 12 hrs by microarray analysis relative to control. It is filed as functional. The gist of the method:
as §3

Assay [15] concerns A549. Briefly: Downregulation of PTPRK gene expression in human A549 cells at 34 nM after 12 hrs by microarray analysis relative to control. It is filed as functional. The gist of the method:
as §2

The subject of assay [16] is A549. Briefly: Downregulation of SUPT3H gene expression in human A549 cells at 34 nM after 12 hrs by microarray analysis relative to control. It is filed as functional. The gist of the method:
as §2

The subject of assay [17] is A549. Briefly: Downregulation of ZNF407 gene expression in human A549 cells at 34 nM after 12 hrs by microarray analysis relative to control. It is filed as functional. The gist of the method:
as §2

Assay [18] relates to A549. Briefly: Downregulation of NP_115632.1 gene expression in human A549 cells at 34 nM after 12 hrs by microarray analysis relative to control. It is filed as functional. The gist of the method: as §3
In assay [19] the test system is A549. Briefly: Downregulation of GTDC1 gene expression in human A549 cells at 34 nM after 12 hrs by microarray analysis relative to control. It is filed as functional. The gist of the method: as §3
Assay [20] concerns A549. The experiment in a line: Downregulation of GPX6 gene expression in human A549 cells at 34 nM after 12 hrs by microarray analysis relative to control. It is filed as functional. The gist of the method:
as §3

The test system of assay [21] is A549. Briefly: Downregulation of HIST1H2AC gene expression in human A549 cells at 34 nM after 12 hrs by microarray analysis relative to control. It is filed as functional. The gist of the method: as §3
Assay [22] concerns A549. The experiment in a line: Upregulation of CDKN1A gene expression in human A549 cells at 34 nM after 12 hrs by microarray analysis relative to control. It is filed as functional. The gist of the method:
as §4

Assay [23] relates to A549. Briefly: Upregulation of KRTHA4 gene expression in human A549 cells at 34 nM after 12 hrs by microarray analysis relative to control. The assay is classed as functional. The gist of the method: as §4
For assay [24], the system named is A549. The experiment in a line: Upregulation of GADD45A gene expression in human A549 cells at 34 nM after 12 hrs by microarray analysis relative to control. The assay is classed as functional. The gist of the method: as §4

SMILES strings stand for the structures. The source made the active and inactive calls. The calls are words filed in the database; no cut-off is given here.

Results on 2 compounds are retold here after ChEMBL document CHEMBL2169747, “Synthesis and biological properties of highly sequence-specific-alkylating N-methylpyrrole-N-methylimidazole polyamide conjugates” (J Med Chem, 2012).

For `CC(=O)Nc1cn(C)c(C(=O)Nc2cc(C(=O)Nc3cc(C(=O)NCCC(=O)Nc4cc(C(=O)NCCCC(=O)Nc5cc(C(=O)NCCC(=O)Nc6cn(C)c(C(=O)Nc7ccc8[nH]c(C(=O)N9CC(CCl)c%10c9cc(O)c9ccccc%109)cc8c7)n6)n(C)c5)n(C)c4)n(C)c3)n(C)c2)n1` (racemic), the outcome in the assay with A549 [1], in the assay on A549 [10], in the assay on DU-145 [11], in the assay on DU-145 [12] and with A549 [13] was inactive. Also, the IC50 in the assay on A549 [2] is 25.7 nM; with PC-3, 12.6 nM; in assay [3], 60.3 nM; in the assay on SK-N-SH, 19.1 nM; with K562 it was 9.12 nM; in the assay on DU-145 [4], 6.03 nM. Besides, the “fold change (FC)” value worked out at 0.257 with A549 [5]; 0.339 in the assay on A549 [6]; 9.4 with A549 [7]; 8.2 in the assay on A549 [8]; 7 with A549 [9]. In addition, the outcome with Nucleic Acid was Active.

`CC(=O)Nc1cn(C)c(C(=O)Nc2cn(C)c(C(=O)Nc3cc(C(=O)NCCC(=O)Nc4cc(C(=O)NCCCC(=O)Nc5cn(C)c(C(=O)NCCC(=O)Nc6cn(C)c(C(=O)Nc7ccc8[nH]c(C(=O)N9CC(CCl)c%10c9cc(O)c9ccccc%109)cc8c7)n6)n5)n(C)c4)n(C)c3)n2)n1` (racemic): the outcome in the assay on A549 [1], with A549 [10], with DU-145 [11], with DU-145 [12] and with A549 [13] was inactive. The IC50 in the assay with A549 [2] was 33.9 nM; in the assay with PC-3 it was 19.1 nM; in [3], 170 nM; in the assay on SK-N-SH, 40.7 nM; in the assay with K562, 11.5 nM; with DU-145 [4], 6.31 nM. Besides, the “fold change (FC)” value with A549 [14] is recorded as 0.152; in the assay on A549 [15] it was 0.189; in the assay on A549 [16], 0.231; with A549 [17], 0.241; in the assay with A549 [18], 0.273; in the assay on A549 [19], 0.307. The “fold change (FC)” value in the assay with A549 [20] is on record as 0.322; with A549 [21], 0.329; in the assay on A549 [22] it was 7.8; in the assay on A549 [23] it was 6.1; with A549 [24], 5.9. The outcome in the assay on Nucleic Acid was Active.

A word on the IC50: it is the concentration at which inhibition is half-maximal.
